Common to all, as to type: nucleic-acid assay
Holding throughout (details): Bos taurus

Experiment [1] deals with Nucleic Acid. Kind of experiment: Binding affinity to calf thymus DNA assessed as bathochromic shift at 30 uM by UV-visible absorption spectroscopy. In short, it runs like this:
(§1)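 CT-DNA checked for purity by A260/A280; concentration per nucleotide from extinction coefficient at 260 nm (6600 M-1 cm-1). Compound held constant at 30 μM in 50% DMSO/phosphate buffer, pH 7.2 (5 mM in one passage, 0.2 M in another). DNA titrated from 0 to 100 μM, spectra recorded after each addition once equilibrated.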

Experiment [2] relates to Nucleic Acid. Briefly: Binding affinity to calf thymus DNA assessed as melting temperature at 5 to 10 uM by thermal denaturation analysis. In short, it runs like this: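 Thermal melting of CT-DNA (50 μM) in phosphate buffer pH 7.2, with and without compound (5–10 μM). Absorbance at 260 nm followed across temperatures. Tm taken as the point of 50% strand separation, with curve width from the 10–90% absorbance rise.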

In experiment [3] the test system is Nucleic Acid. Briefly: Binding affinity to calf thymus DNA assessed as increase in viscosity of short, rod-like DNA at compound to DNA ratio of 0.2 to 1.4 by viscometer. The method, boiled down:
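Viscometer titration of CT-DNA solution (496.2 μmol/L) in phosphate buffer pH 7.2 with increasing compound concentrations. Flow time measured at 25 °C in an Ostwald viscometer, with the same method for each compound.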

Experiment [4] deals with Nucleic Acid. Briefly: Binding affinity to calf thymus DNA assessed as intrinsic binding constant by UV-visible absorption spectroscopy. The method, boiled down:
as §1

In experiment [5] the test system is Nucleic Acid. Briefly: Binding affinity to calf thymus DNA assessed as hypochromicity at 30 uM by UV-visible absorption spectroscopy. In short, it runs like this:
as §1

Activity calls are given as the source filed them. The calls are words filed in the database; no cut-off is given here.

Regarding `CCCCc1nc(Cl)c([C@@H]2[C@H]3C(C)=NN(c4ccccc4)C3=Nc3c(/N=N/c4ccc(Cl)cc4)c(N)nn32)[nH]1`, the result in the experiment on Nucleic Acid [1], in the experiment with Nucleic Acid [3] and in the experiment on Nucleic Acid [5] was Active. In addition, the Tm with Nucleic Acid [2] was 82 °C. Further, the Kb in the experiment on Nucleic Acid [4] is 5.7 ×10⁵ /M.
On to `CCCCc1nc(Cl)c(/C=C2/C(=O)N(c3ccccc3)N=C2C)[nH]1`, for which the result in the experiment on Nucleic Acid [1], in the experiment on Nucleic Acid [3] and in the experiment on Nucleic Acid [5] was Active. Also, the Tm with Nucleic Acid [2] came out at 80 °C. Besides, the Kb in the experiment on Nucleic Acid [4] worked out at 5.21 ×10⁵ /M.

Values taken from ChEMBL document CHEMBL2203253, “An ecofriendly synthesis and DNA binding interaction study of some pyrazolo [1,5-a]pyrimidines derivatives” (Bioorg Med Chem Lett, 2012).
